# Assay results: ChEMBL document CHEMBL1909534, “Solvent-free, microwave assisted Knoevenagel condensation of novel 2,5-disubstituted indole analogues and their biological evaluation” (Eur J Med Chem, 2011)
# Calls of active or inactive are those of the source. No cut-off for these calls is given here.
# Experiments:
# [1] = Antioxidant activity assessed as ferric ion reducing ability at after 20 mins by spectrophotometric analysis; type: functional
# Procedure, shortened: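 10, 50 and 500 μg samples in 2.5 mL 200 mmol/L sodium phosphate pH 6.6 plus 2.5 mL 1% potassium ferricyanide, 20 min at 50 °C. Then 2.5 mL 10% TCA added; 5 mL of this mixed with 5 mL water and 1 mL 0.1% FeCl3, and A700 read. BHA as standard.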
# [2] = Antioxidant activity assessed as equivalents of ascorbic acid at 10 to 500 ug after 90 mins; type: functional
# Procedure, shortened: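 Phosphomolybdenum method: 10, 50 and 500 μg samples mixed with 1.9 mL reagent (0.6 M sulfuric acid, 28 mM sodium phosphate, 4 mM ammonium molybdate), held 90 min at 95 °C, cooled, A695 read against blank. Values are μg ascorbic acid equivalents per mg, taken from an ascorbic acid standard curve.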
# [3] = test system: HEp-2; test: Cytotoxicity against human Hep2 cells by MTT assay; type: functional, cell-based
# Procedure, shortened: (§1)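 Cells grown in RPMI 1640 with 10% FCS, penicillin 100 U/mL and streptomycin 100 μg/mL at 37 °C, 5% CO₂. Seeded at 1 × 10⁵ cells/well. Compounds diluted in DMSO, tested at 0–100 µg/mL. Viability read by MTT kit, with medium-only wells as control. IC50 derived by non-linear regression from three independent experiments.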
# [4] = test system: Radical scavenging activity; test: Antioxidant activity assessed as DPPH free radical scavenging activity after 20 mins; type: functional
# Procedure, shortened: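 DPPH method: samples at 10, 50 and 100 μg/100 μl made up to 100 μl with MeOH, mixed with 5 mL 0.1 mM methanolic DPPH, shaken, left 20 min at 27 °C; A517 read against control without sample. % scavenging = (control OD − sample OD)/control OD × 100. BHA as standard.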
# [5] = test system: A549; test: Cytotoxicity against human A549 cells by MTT assay; type: functional, cell-based; procedure, shortened: as §1
# [6] = test system: HeLa; test: Cytotoxicity against human HeLa cells by MTT assay; type: functional, cell-based; procedure, shortened: as §1
Structure (SMILES),Activity [1],Activity [2],IC50 [3],Activity [4],IC50 [5],IC50 [6]
O=C1NC(=O)C(=Cc2c(-c3ccccc3)[nH]c3ccc(Cl)cc23)C(=O)N1,Dose-dependent effect,Active,> 100 µM,Dose-dependent effect,27 µM,30 µM
O=C1NC(=O)/C(=C/c2c(-c3ccccc3)[nH]c3ccc(Cl)cc23)S1,Dose-dependent effect,Active,12.1 µM,Dose-dependent effect,4.5 µM,7 µM
Cc1ccc2[nH]c(-c3ccccc3)c(C=C3C(=O)NC(=O)NC3=O)c2c1,Dose-dependent effect,Active,> 100 µM,inactive,> 100 µM,> 100 µM
O=C1NC(=S)NC(=O)C1=Cc1c(-c2ccccc2)[nH]c2ccc(Cl)cc12,Dose-dependent effect,Active,45.7 µM,Dose-dependent effect,27.5 µM,23.5 µM
O=C1NC(=O)/C(=C/c2c[nH]c3ccccc23)S1,Dose-dependent effect,Active,> 100 µM,Dose-dependent effect,87.7 µM,60.7 µM
CC1=NNC(=O)/C1=C/c1c[nH]c2ccccc12,Dose-dependent effect,Active,1.2 µM,Dose-dependent effect,3.4 µM,33.1 µM
COc1cccc2c1C(=O)c1c(O)c3c(c(O)c1C2=O)C[C@@](O)(C(=O)CO)C[C@@H]3O[C@H]1C[C@H](N)[C@H](O)[C@H](C)O1 [DOXORUBICIN],,,8.7 µM,,0.7 µM,0.71 µM
CC1=NNC(=O)/C1=C/c1c(-c2ccccc2)[nH]c2ccc(Cl)cc12,Dose-dependent effect,Active,7.9 µM,Dose-dependent effect,1 µM,2.1 µM
Cc1ccc2[nH]c(-c3ccccc3)c(/C=C3\SC(=O)NC3=O)c2c1,Dose-dependent effect,Active,> 100 µM,inactive,> 100 µM,> 100 µM
O=C1NC(=O)C(=Cc2c[nH]c3ccccc23)C(=O)N1,Dose-dependent effect,Active,> 100 µM,Dose-dependent effect,77.4 µM,74 µM
O=C1NC(=S)NC(=O)C1=Cc1c[nH]c2ccccc12,Dose-dependent effect,Active,> 100 µM,Dose-dependent effect,52.3 µM,63 µM
CC1=NNC(=O)/C1=C/c1c(-c2ccccc2)[nH]c2ccc(C)cc12,Dose-dependent effect,Active,26.3 µM,inactive,7.7 µM,> 100 µM
Cc1ccc2[nH]c(-c3ccccc3)c(C=C3C(=O)NC(=S)NC3=O)c2c1,Dose-dependent effect,Active,> 100 µM,inactive,> 100 µM,> 100 µM
